Experiments:
[1] = Retention time of the compound in rat urine treated with [14C]-EW-7197, po by LC-MS analysis; type: ADME, organism-based
[2] = Drug level in rat bile treated with [14C]-EW-7197, po by LC-MS analysis; type: ADME, organism-based; conditions: in vivo
[3] = Drug level in rat feces treated with [14C]-EW-7197, po by LC-MS analysis; type: ADME, organism-based; conditions: in vivo
[4] = tested on: Plasma; test: Drug level in rat plasma treated with [14C]-EW-7197, po by LC-MS analysis; type: ADME, organism-based; conditions: in vivo
[5] = biological target: T1, TGF-beta receptor type-1 (Homo sapiens, UniProt P36897); test: Inhibition of GST-fused recombinant human ALK5 expressed in baculovirus-infected insect Sf9 cells using casein as substrate by radioisotope-based assay
T1 sequence (P36897 whole entry): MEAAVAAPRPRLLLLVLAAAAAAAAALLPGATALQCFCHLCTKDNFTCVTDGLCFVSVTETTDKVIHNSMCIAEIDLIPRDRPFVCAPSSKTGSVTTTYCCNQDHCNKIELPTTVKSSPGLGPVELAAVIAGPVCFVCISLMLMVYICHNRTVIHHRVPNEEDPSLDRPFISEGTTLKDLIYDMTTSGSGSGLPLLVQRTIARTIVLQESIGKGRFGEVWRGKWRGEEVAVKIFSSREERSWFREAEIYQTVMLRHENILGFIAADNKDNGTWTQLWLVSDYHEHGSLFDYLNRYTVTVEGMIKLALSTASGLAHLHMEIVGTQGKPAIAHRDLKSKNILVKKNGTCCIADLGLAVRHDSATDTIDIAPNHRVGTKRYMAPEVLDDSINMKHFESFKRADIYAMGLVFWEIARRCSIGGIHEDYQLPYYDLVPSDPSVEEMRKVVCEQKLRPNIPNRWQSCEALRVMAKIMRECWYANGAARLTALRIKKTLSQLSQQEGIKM

[6] = biological target: Mitogen-activated protein kinase 14 (Homo sapiens, UniProt Q16539); test: Inhibition of recombinant human p38-alpha expressed in Escherichia coli using ATF2 as substrate by radioisotope-based assay
[7] = species: Homo sapiens; test: Selectivity index, ratio of IC50 for recombinant human p38-alpha to IC50 for GST-fused recombinant human ALK5
How it was run: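 Ratio of p38α IC50 to ALK5 IC50. ALK5 was a human recombinant GST-fusion protein expressed in Sf9 insect cells via baculovirus. p38α was […] human recombinant protein expressed in E. coli and purified on Ni-NTA agarose. Both were run in a radioisotopic ³³P protein kinase assay (³³PanQinase), with casein as the ALK5 substrate and ATF2 as the p38α substrate.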

[8] = Drug metabolism in po dosed rat urine assessed as formation of 4-([1,2,4]triazolo[1,5-a]pyridin-6-yl)-5-(6-methylpyridin-2-yl)-1H-imidazole-2-carboxylic acid by LC-MS analysis; type: ADME, organism-based; conditions: in vivo
[9] = tested on: Plasma; test: Retention time of the compound in po dosed rat plasma by LC-MS analysis; type: ADME, organism-based; conditions: in vivo
[10] = Drug metabolism in po dosed rat bile assessed as formation of 4-([1,2,4]triazolo[1,5-a]pyridin-6-yl)-5-(6-methylpyridin-2-yl)-1H-imidazole-2-carboxylic acid by LC-MS analysis; type: ADME, organism-based; conditions: in vivo
[11] = Drug metabolism in po dosed rat feces assessed as formation of 4-([1,2,4]triazolo[1,5-a]pyridin-6-yl)-5-(6-methylpyridin-2-yl)-1H-imidazole-2-carboxylic acid by LC-MS analysis; type: ADME, organism-based; conditions: in vivo
[12] = tested on: Plasma; test: Drug metabolism in po dosed rat plasma assessed as formation of 4-([1,2,4]triazolo[1,5-a]pyridin-6-yl)-5-(6-methylpyridin-2-yl)-1H-imidazole-2-carboxylic acid by LC-MS analysis; type: ADME, organism-based; conditions: in vivo
[13] = Drug metabolism in po dosed rat urine assessed as formation of (4-([1,2,4]triazolo[1,5-a]pyridin-6-yl)-5-(6-methylpyridin-2-yl)-1H-imidazol-2-yl)methanol by LC-MS analysis; type: ADME, organism-based; conditions: in vivo
[14] = tested on: Plasma; test: Drug metabolism in po dosed rat plasma assessed as formation of (4-([1,2,4]triazolo[1,5-a]pyridin-6-yl)-5-(6-methylpyridin-2-yl)-1H-imidazol-2-yl)methanol by LC-MS analysis; type: ADME, organism-based; conditions: in vivo
[15] = Drug metabolism in po dosed rat feces assessed as formation of (4-([1,2,4]triazolo[1,5-a]pyridin-6-yl)-5-(6-methylpyridin-2-yl)-1H-imidazol-2-yl)methanol by LC-MS analysis; type: ADME, organism-based; conditions: in vivo
[16] = Drug metabolism in po dosed rat urine assessed as formation of 4-([1,2,4]triazolo[1,5-a]pyridin-6-yl)-5-(6-methylpyridin-2-yl)-1H-imidazol-2-ol by LC-MS analysis; type: ADME, organism-based; conditions: in vivo
[17] = tested on: Plasma; test: Drug metabolism in po dosed rat plasma assessed as formation of 4-([1,2,4]triazolo[1,5-a]pyridin-6-yl)-5-(6-methylpyridin-2-yl)-1H-imidazole-2-carbaldehyde by LC-MS analysis; type: ADME, organism-based; conditions: in vivo
[18] = Drug metabolism in po dosed rat bile assessed as formation of 4-([1,2,4]triazolo[1,5-a]pyridin-6-yl)-5-(6-methylpyridin-2-yl)-1H-imidazole-2-carbaldehyde by LC-MS analysis; type: ADME, organism-based; conditions: in vivo
[19] = Drug metabolism in po dosed rat feces assessed as formation of 4-([1,2,4]triazolo[1,5-a]pyridin-6-yl)-5-(6-methylpyridin-2-yl)-1H-imidazole-2-carbaldehyde by LC-MS analysis; type: ADME, organism-based; conditions: in vivo
[20] = Retention time of the compound in rat bile treated with [14C]-EW-7197, po by LC-MS analysis; type: ADME, organism-based
[21] = Drug level in rat urine treated with [14C]-EW-7197, po by LC-MS analysis; type: ADME, organism-based; conditions: in vivo
[22] = tested on: Plasma; test: Retention time of the compound in rat plasma treated with [14C]-EW-7197, po by LC-MS analysis; type: ADME, organism-based
[23] = biological target: T2, TGF-beta receptor type-1 (Homo sapiens) (UniProt P36897); test: Potency index, ratio of SB-505124 IC50 to compound IC50 for GST-fused recombinant human ALK5 expressed in baculovirus-infected insect Sf9 cells
T2 sequence (whole entry): T1 sequence (P36897 whole entry)

Mitogen-activated protein kinase 14, sequence (Q16539 whole entry, the tested form may be a part): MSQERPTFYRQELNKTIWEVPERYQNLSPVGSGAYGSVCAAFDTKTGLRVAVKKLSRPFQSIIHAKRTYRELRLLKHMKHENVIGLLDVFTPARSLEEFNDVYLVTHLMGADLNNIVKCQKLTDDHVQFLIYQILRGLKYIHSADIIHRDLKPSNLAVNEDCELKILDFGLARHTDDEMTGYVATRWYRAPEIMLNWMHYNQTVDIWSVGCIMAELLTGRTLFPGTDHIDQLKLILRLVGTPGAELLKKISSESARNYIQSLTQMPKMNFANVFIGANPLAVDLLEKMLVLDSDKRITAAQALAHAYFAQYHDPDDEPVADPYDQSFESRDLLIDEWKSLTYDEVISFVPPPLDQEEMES

Row | Structure (SMILES) | IC50 [5] [nM] | IC50 [6] [nM] | Ratio IC50 [7] | further results
1 | Cc1cccc(-c2[nH]c(C=O)nc2-c2ccc3ncnn3c2)n1 | – | – | – | Retention_time [1]: 62.37 min; Drug metabolism [2]: metabolite_detected; Drug metabolism [3]: metabolite_detected; Drug metabolism [4]: metabolite_detected
2 | Cc1cccc(-c2[nH]c(CNC(=O)c3cccc(C(N)=O)c3)nc2-c2ccc3ncnn3c2)n1 | 106 | > 10000 | > 94 | –
3 | Cc1cccc(-c2nn(CC(=O)Nc3ccccc3)cc2-c2ccc3ncnn3c2)n1 | 78 | > 10000 | > 128 | –
4 | Cc1cccc(-c2[nH]c(CNC(=S)c3cccc(C(N)=O)c3)nc2-c2ccc3ncnn3c2)n1 | 22 | 2830 | 129 | –
5 | Cc1cccc(-c2nn(CC(=S)Nc3ccccc3F)cc2-c2ccc3ncnn3c2)n1 | 29 | 5210 | 180 | –
6 | Cc1cccc(-c2nn(CC(=O)Nc3cccc(C(N)=O)c3)cc2-c2ccc3ncnn3c2)n1 | 36 | > 10000 | > 278 | –
7 | Cc1cccc(-c2[nH]c(Cc3cccc(C(N)=O)c3)nc2-c2ccc3nccnc3c2)n1 | – | – | 28 | –
8 | Cc1cccc(-c2[nH]c(CNc3ccccc3F)nc2-c2ccc3ncnn3c2)n1 [VACTOSERTIB] | – | – | – | Drug metabolism [8]: metabolite_detected; Retention_time [9]: 71.53 min; Drug metabolism [10]: metabolite_detected; Drug metabolism [11]: metabolite_detected; Drug metabolism [12]: metabolite_detected; Drug metabolism [13]: metabolite_detected; Drug metabolism [14]: metabolite_detected; Drug metabolism [15]: metabolite_detected; Drug metabolism [16]: metabolite_detected; Drug metabolism [17]: metabolite_detected; Drug metabolism [18]: metabolite_detected; Drug metabolism [19]: metabolite_detected
9 | Cc1cccc(-c2[nH]c(O)nc2-c2ccc3ncnn3c2)n1 | – | – | – | Retention_time [20]: 54.56 min; Drug metabolism [21]: metabolite_detected
10 | Cc1cccc(-c2nn(CC(=O)Nc3cccc(C#N)c3)cc2-c2ccc3ncnn3c2)n1 | 27 | > 10000 | > 370 | –
11 | Cc1cccc(-c2[nH]c(CNC(=S)c3ccccc3)nc2-c2ccc3ncnn3c2)n1 | 48 | 3770 | 79 | –
12 | Cc1cccc(-c2[nH]c(CNC(=O)c3cccc(C#N)c3)nc2-c2ccc3ncnn3c2)n1 | 90 | > 10000 | > 111 | –
13 | Cc1cccc(-c2[nH]c(CN)nc2-c2ccc3ncnn3c2)n1 | – | – | – | Retention_time [20]: 68.77 min
14 | Cc1cccc(-c2nn(CC(=O)Nc3ccccc3F)cc2-c2ccc3ncnn3c2)n1 | 85 | > 10000 | > 118 | –
15 | Cc1cccc(-c2[nH]c(C(=O)O)nc2-c2ccc3ncnn3c2)n1 | – | – | – | Retention_time [22]: 24.43 min; Drug metabolism [21]: metabolite_detected; Drug metabolism [2]: metabolite_detected; Drug metabolism [3]: metabolite_detected
16 | Cc1cccc(-c2[nH]c(CNC(=S)c3ccccc3F)nc2-c2ccc3ncnn3c2)n1 | 27 | 1050 | 39 | –
17 | Cc1cccc(-c2[nH]c(CO)nc2-c2ccc3ncnn3c2)n1 | – | – | – | Retention_time [20]: 53.65 min; Drug metabolism [21]: metabolite_detected; Drug metabolism [3]: metabolite_detected; Drug metabolism [4]: metabolite_detected
18 | Cc1cccc(-c2[nH]c(CNC(=S)c3cccc(C#N)c3)nc2-c2ccc3ncnn3c2)n1 | 36 | 1490 | 41 | –
19 | Cc1cccc(-c2[nH]c(CNC(=O)c3ccccc3F)nc2-c2ccc3ncnn3c2)n1 | 37 | > 10000 | > 270 | –
20 | Cc1cccc(-c2[nH]c(CNC(=O)c3ccccc3)nc2-c2ccc3ncnn3c2)n1 | 57 | > 10000 | > 175 | –
21 | Cc1cccc(-c2nn(CC(=S)Nc3cccc(C#N)c3)cc2-c2ccc3ncnn3c2)n1 | 18 | 5110 | 284 | Ratio IC50 [23]: 3
